# The source made the active and inactive calls. The calls are words filed in the database; no cut-off is given here.
# Key:
# [1] = Cytotoxicity against human BEAS-2B cells assessed as reduction in cell viability measured after 48 hrs by MTT assay; type: toxicity, cell-based
# Summary of the method: (§1)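 Cells kept in medium with 10% FBS and 1% antibiotic–antimycotic at 37 °C, 5% CO2. Seeded at 3000–4000 cells/well, grown overnight, then given fresh medium with a range of concentrations (diluted from 10 mM DMSO stocks) for 48 h. MTT (0.5 mg/mL) added for 3–4 h at 37 °C. Formazan dissolved in DMSO and absorbance read at 570 nm.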
# [2] = Selectivity index, ratio of IC50 for cytotoxicity against human BEAS-2B cells to IC50 for cytotoxicity against human A549 cells; type: functional
# SK-MEL-28 [3] = assay: Induction of apoptosis in human SK-MEL-28 cells assessed as budding nucleus at 1.73 to 6.92 uM incubated for 48 hrs by DAPI staining based fluorescence microscopy; type: functional, cell-based; details: dose 1.73-6.92 µM
# Summary of the method: (§2)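 SK-MEL-28 exposed 48 h, then PBS-washed, fixed in 4% paraformaldehyde, permeabilized with 0.1% Triton X for 15 min and stained with 10 µg/mL DAPI. Nuclei viewed by fluorescence (ex 359/em 461 nm), 20X, with untreated controls.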
# SK-MEL-28 [4] = assay: Induction of cell cycle arrest in human SK-MEL-28 cells assessed as accumulation of cells at G2/M phase at 1.73 uM incubated for 48 hrs by flow cytometry (reference value: 13.14%); type: functional
# SK-MEL-28 [5] = assay: Induction of apoptosis in human SK-MEL-28 cells assessed as reduction in live cells at 1.73 to 6.92 uM after 48 hrs by phase contrast microscopic analysis; type: functional, cell-based; details: dose 1.73-6.92 µM
# Summary of the method: (§3)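 SK-MEL-28 cells plated at 1×10^6 cells/mL, allowed to adhere overnight, then exposed to several concentrations for 48 h. Bright-field imaging at 20X to score cell shrinkage, deformation and viable cell number.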
# SK-MEL-28 [6] = assay: Induction of cell cycle arrest in human SK-MEL-28 cells assessed as accumulation of cells at G0/G1 phase at 1.73 uM incubated for 48 hrs by flow cytometry (reference value: 79.59%); type: functional
# SK-MEL-28 [7] = assay: Induction of apoptosis in human SK-MEL-28 cells assessed as cell membrane disruption at 1.73 to 6.92 uM incubated for 48 hrs by AO/EB staining based fluorescence microscopy; type: functional; details: dose 1.73-6.92 µM
# Summary of the method: (§4)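 SK-MEL-28 plated at 1×10^6 cells/mL and treated at several concentrations for 48 h. Acridine orange and ethidium bromide added at 10 µg/ml, and cells imaged at once by fluorescence microscopy (ex 488/em 550 nm), 20X.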
# [8] = Selectivity index, ratio of IC50 for cytotoxicity against human BEAS-2B cells to IC50 for cytotoxicity against mouse B16-F10 cells; type: functional
# HCT-116 = assay: Cytotoxicity against human HCT-116 cells assessed as reduction in cell viability measured after 48 hrs by MTT assay; type: functional, cell-based; details: HCT-116, 48 h; summary of the method: as §1
# Tubulin [9] = assay: Inhibition of tubulin polymerization (unknown origin) at 1.73 to 6.92 uM measured after 1 hr; type: protein-complex assay, Homo sapiens
# Summary of the method: (§5)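 Fluorescence-based tubulin polymerization kit: tubulin, GTP and tubulin glycerol buffer mixed and added to compound (from 10x stocks), enhancer and inhibitor reference standards, and blanks in a plate prewarmed to 37 °C. Read kinetically for 1 h at ex 360/em 450 nm.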
# SK-MEL-28 [10] = assay: Induction of cell cycle arrest in human SK-MEL-28 cells assessed as accumulation of cells at G2/M phase at 3.46 uM incubated for 48 hrs by flow cytometry (reference value: 13.14%); type: functional
# SK-MEL-28 [11] = assay: Induction of apoptosis in human SK-MEL-28 cells assessed as morphological changes measured after 48 hrs by AO/EB staining based microscopic analysis; type: functional, cell-based; details: dose 1.73-6.92 µM; summary of the method: as §4
# SK-MEL-28 [12] = assay: Induction of cell cycle arrest in human SK-MEL-28 cells assessed as accumulation of cells at G0/G1 phase at 3.46 uM incubated for 48 hrs by flow cytometry (reference value: 79.59%); type: functional
# SK-MEL-28 [13] = assay: Induction of cell cycle arrest in human SK-MEL-28 cells assessed as accumulation of cells at G2/M phase at 6.92 uM incubated for 48 hrs by flow cytometry (reference value: 13.14%); type: functional
# A549 = assay: Cytotoxicity against human A549 cells assessed as reduction in cell viability measured after 48 hrs by MTT assay; type: functional, cell-based; details: A549, 48 h; summary of the method: as §1
# SK-MEL-28 [14] = assay: Induction of apoptosis in human SK-MEL-28 cells assessed as nuclear condensation at 1.73 to 6.92 uM incubated for 48 hrs by DAPI staining based fluorescence microscopy; type: functional, cell-based; details: dose 1.73-6.92 µM; summary of the method: as §2
# SK-MEL-28 [15] = assay: Induction of apoptosis in human SK-MEL-28 cells assessed as blebbing nucleus at 1.73 to 6.92 uM incubated for 48 hrs by DAPI staining based fluorescence microscopy; type: functional, cell-based; details: dose 1.73-6.92 µM; summary of the method: as §2
# SK-MEL-28 [16] = assay: Induction of cell cycle arrest in human SK-MEL-28 cells assessed as accumulation of cells at S phase at 1.73 uM incubated for 48 hrs by flow cytometry (reference value: 6.34%); type: functional
# SK-MEL-28 [17] = assay: Induction of apoptosis in human SK-MEL-28 cells assessed as apoptotic body formation at 1.73 to 6.92 uM incubated for 48 hrs by AO/EB staining based fluorescence microscopy; type: functional, cell-based; details: dose 1.73-6.92 µM; summary of the method: as §4
# [18] = Selectivity index, ratio of IC50 for cytotoxicity against human BEAS-2B cells to IC50 for cytotoxicity against human SK-MEL-28 cells; type: functional
# SK-MEL-28 [19] = assay: Induction of cell cycle arrest in human SK-MEL-28 cells assessed as accumulation of cells at G0/G1 phase at 6.92 uM incubated for 48 hrs by flow cytometry (reference value: 79.59%); type: functional
# SK-MEL-28 [20] = assay: Induction of apoptosis in human SK-MEL-28 cells assessed as early apoptotic cells measured after 48 hrs by annexin-V-FITC/PI double staining based flow cytometric analysis; type: functional, cell-based; details: dose 1.73-6.92 µM
# Summary of the method: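 1×10^6 SK-MEL-28 cells treated at various concentrations for 48 h. Cells trypsinized with supernatant retained and washed twice in ice-cold PBS. Stained with annexin V-FITC and PI in binding buffer for 15 min at room temperature in the dark, kept on ice, and analysed by flow cytometry.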
# SK-MEL-28 [21] = assay: Induction of apoptosis in human SK-MEL-28 cells assessed as increase in red fluorescence at 1.73 to 6.92 uM incubated for 48 hrs by AO/EB staining based fluorescence microscopy; type: functional, cell-based; details: dose 1.73-6.92 µM; summary of the method: as §4
# SK-MEL-28 [22] = assay: Induction of apoptosis in human SK-MEL-28 cells assessed as cellular shrinkage at 1.73 to 6.92 uM after 48 hrs by phase contrast microscopic analysis; type: functional, cell-based; details: dose 1.73-6.92 µM; summary of the method: as §3
# SK-MEL-28 [23] = assay: Induction of apoptosis in human SK-MEL-28 cells assessed as horseshoe-shaped nucleus at 1.73 to 6.92 uM incubated for 48 hrs by DAPI staining based fluorescence microscopy; type: functional, cell-based; details: dose 1.73-6.92 µM; summary of the method: as §2
# B16-F10 = assay: Cytotoxicity against mouse B16-F10 cells assessed as reduction in cell viability measured after 48 hrs by MTT assay; type: functional, cell-based; details: B16-F10, 48 h; summary of the method: as §1
# SK-MEL-28 [24] = assay: Cytotoxicity against human SK-MEL-28 cells assessed as reduction in cell viability measured after 48 hrs by MTT assay; type: functional, cell-based; details: SK-MEL-28, 48 h; summary of the method: as §1
# SK-MEL-28 [25] = assay: Induction of apoptosis in human SK-MEL-28 cells assessed as increase in ROS level incubated for 48 hrs by DCFDA staining based fluorescence microscopic assay; type: functional, cell-based; details: dose 1.73-6.92 µM
# Summary of the method: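 SK-MEL-28 seeded at 1×10^6 cells/well and treated at several concentrations for 48 h at 37 °C. DCFDA (10 µM) loaded for 30 min at 37 °C, excess washed off with PBS, and green DCF fluorescence imaged (ex 498/em 530 nm), 20X.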
# SK-MEL-28 [26] = assay: Induction of cell cycle arrest in human SK-MEL-28 cells assessed as accumulation of cells at S phase at 3.46 uM incubated for 48 hrs by flow cytometry (reference value: 6.34%); type: functional
# Tubulin (Homo sapiens) = Tubulin (Homo sapiens) (UniProt P68371+Q9H4B7+P0DPH7+P68366+Q13509+Q71U36+P04350+Q3ZCM7+P07437+P68363+Q9BQE3+Q6PEY2+Q13885+Q9BVA1+Q9BUF5); assay: Inhibition of tubulin polymerization (unknown origin) at 1.73 to 6.92 uM measured after 1 hr relative to control; type: protein-complex assay; details: dose 1.73-6.92 µM; summary of the method: as §5
# SK-MEL-28 [27] = assay: Induction of apoptosis in human SK-MEL-28 cells assessed as nucleus fragmentation at 1.73 to 6.92 uM incubated for 48 hrs by DAPI staining based fluorescence microscopy; type: functional, cell-based; details: dose 1.73-6.92 µM; summary of the method: as §2
# SK-MEL-28 [28] = assay: Induction of apoptosis in human SK-MEL-28 cells assessed as change in cell shape at 1.73 to 6.92 uM after 48 hrs by phase contrast microscopic analysis; type: functional, cell-based; details: dose 1.73-6.92 µM; summary of the method: as §3
# SK-MEL-28 [29] = assay: Potency index, ratio of sunitinib IC50 to test compound IC50 for cytotoxicity against human SK-MEL-28 cells assessed as reduction in cell viability measured after 48 hrs by MTT assay; type: functional
# [30] = Selectivity index, ratio of IC50 for cytotoxicity against human BEAS-2B cells to IC50 for cytotoxicity against human HCT-116 cells; type: functional
# SK-MEL-28 [31] = assay: Induction of cell cycle arrest in human SK-MEL-28 cells assessed as accumulation of cells at S phase at 6.92 uM incubated for 48 hrs by flow cytometry (reference value: 6.34%); type: functional
# HeLa = assay: Cytotoxicity against human HeLa cells assessed as reduction in cell viability; type: functional, cell-based
# Tubulin [32] = assay: Inhibition of tubulin polymerization (unknown origin); type: cell-based, Homo sapiens
smiles,measurement,setting,value
O=C1CS/C(=N\c2cc(-c3c[nH]c4ccccc34)nn2-c2cccc(Cl)c2)N1,IC50 at 48 h,[1],15.9 µM
same,Ratio IC50,[2],1.38
same,Activity,SK-MEL-28 [3],Active
same,Activity,SK-MEL-28 [4],14.31%
same,Activity,SK-MEL-28 [5],Active
same,Activity,SK-MEL-28 [6],77.35%
same,Activity,SK-MEL-28 [7],Active
same,Ratio IC50,[8],1.47
same,IC50,HCT-116,9.02 µM
same,IC50,Tubulin [9],< 1.73 µM
same,Activity,SK-MEL-28 [10],16.11%
same,Activity,SK-MEL-28 [11],Dose-Dependent Effect
same,Activity,SK-MEL-28 [12],77.33%
same,Activity,SK-MEL-28 [13],16.39%
same,IC50,A549,11.5 µM
same,Activity,SK-MEL-28 [14],Active
same,Activity,SK-MEL-28 [15],Active
same,Activity,SK-MEL-28 [16],6.73%
same,Activity,SK-MEL-28 [17],Active
same,Ratio IC50,[18],4.59
same,Activity,SK-MEL-28 [19],77.01%
same,Activity,SK-MEL-28 [20],Dose-Dependent Effect
same,Activity,SK-MEL-28 [21],Active
same,Activity,SK-MEL-28 [22],Active
same,Activity,SK-MEL-28 [23],Active
same,IC50,B16-F10,10.8 µM
same,IC50,SK-MEL-28 [24],3.46 µM
same,Activity,SK-MEL-28 [25],Dose-Dependent Effect
same,Activity,SK-MEL-28 [26],6.73%
same,inhibition,Tubulin (Homo sapiens),60%
same,Activity,SK-MEL-28 [27],Active
same,Activity,SK-MEL-28 [28],Active
same,Ratio IC50,SK-MEL-28 [29],1.5
same,Ratio IC50,[30],1.76
same,Activity,SK-MEL-28 [31],5.7%
COc1cc(NC(=O)/C=C/c2cc(-c3cc(OC)c(OC)c(OC)c3)n[nH]2)cc(OC)c1OC,IC50,HeLa,0.4 µM
CCOc1ccc(-c2n[nH]cc2-c2cc(OC)c(OC)c(OC)c2)cc1,IC50,Tubulin [32],0.35 µM
